Our source for the IC50 values is ChEMBL document CHEMBL1138019, “Synthesis and antitumor activity of 4-hydroxycoumarin derivatives” (Bioorg Med Chem Lett, 2004).

Molecules are shown by their SMILES. Some results are limits rather than exact numbers.

Holding throughout (type): functional, cell-based
For assay [1], the system named is XF498. The assay can be described thus: Concentration required for inhibiting proliferation of human brain tumor cell line XF 498 after 72 hr of incubation was determined. To be noted: XF498, 72 h. The gist of the method:
(§1)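 SRB assay. Cells were passaged with trypsin-EDTA, seeded at 1–2 · 10^4 cells/well and grown for 24 h. Compounds dissolved in culture medium were added in triplicate and incubated 48 h at 37 C, 5% CO2. Cells were fixed with 10% cold TCA, stained with 0.4% SRB in 1% acetic acid, and the dye was solubilized in 10 mM Tris base (pH 10.5). Absorbance was read at 520 nm. IC50 is the concentration giving 50% inhibition.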

Assay [2] concerns HCT-15. Briefly: Concentration required for inhibiting proliferation of human colon tumor cell line HCT-15 after 72 hr of incubation was determined. To be noted: HCT-15, 72 h. The gist of the method: as §1
Assay [3] deals with SK-OV-3. The assay can be described thus: Concentration required for inhibiting proliferation of human ovarian tumor cell line SK-OV-3 after 72 hr of incubation was determined. To be noted: SK-OV-3, 72 h. An outline of the steps:
as §1

Assay [4] concerns A549. The assay can be described thus: Concentration required for inhibiting proliferation of human lung tumor cell line A549 after 72 hr of incubation was determined. To be noted: A549, 72 h. The gist of the method: as §1
The subject of assay [5] is SK-MEL-2. Briefly: Concentration required for inhibiting proliferation of human melanoma tumor cell line SK-MEL-2 after 72 hr of incubation was determined. To be noted: SK-MEL-2, 72 h. The gist of the method: as §1
In assay [6] the test system is SK-MEL-2. Briefly: Concentration required for inhibiting proliferation of human melanoma tumor cell line SK-MEL-2 by 50% after 72 hr of incubation was determined. To be noted: SK-MEL-2, 72 h. An outline of the steps:
as §1

The subject of assay [7] is XF498. The assay can be described thus: Concentration required for inhibiting proliferation of human brain tumor cell line XF 498 by 50% after 72 hr of incubation was determined. To be noted: XF498, 72 h. An outline of the steps:
as §1

For `CCC1(c2ccccc2)CC(=O)C(C(CC(=O)c2ccc(-c3ccc(Br)cc3)cc2)c2ccccc2)=C(O)O1` (stereo not given), the IC50 in assay [1] is 6.59 µM; in assay [2], 6.71 µM; in assay [3], 5.74 µM; in assay [4], 8.13 µM; in assay [5] it was 8.51 µM.

As to `CCCC1(CCc2ccccc2)CC(=O)C(C2CC(c3ccc(-c4ccc(Br)cc4)cc3)Cc3ccccc32)=C(O)O1` (stereo not given), the IC50 in assay [1], in assay [2], in assay [3], in assay [4] and in assay [5] was above 10 µM each time.

Consider `CCC1(c2ccccc2)CC(=O)C(C2CC(c3ccc(-c4ccc(Br)cc4)cc3)Cc3ccccc32)=C(O)O1` (stereo not given), for which the IC50 in assay [1], in assay [2], in assay [3], in assay [4] and in assay [5] was above 10 µM each time.

Take `CCC1(c2ccccc2)CC(=O)C(C2CC(c3ccc(OCc4ccc(C(F)(F)F)cc4)cc3)Cc3ccccc32)=C(O)O1` (stereo not given): the IC50 in assay [1], in assay [2], in assay [3], in assay [4] and in assay [5] was above 10 µM each time.

`CCCC1(c2ccccc2)CC(=O)C(C(CC(=O)c2ccc(-c3ccc(Br)cc3)cc2)c2ccccc2)=C(O)O1` (stereo not given): the IC50 in assay [1], in assay [2], in assay [3], in assay [4] and in assay [5] was above 10 µM each time.

Take `COc1ccc(C2Cc3ccccc3C(C3=C(O)OC(C)(c4ccccc4)CC3=O)C2)cc1` (stereo not given): the IC50 in assay [1], in assay [2], in assay [3], in assay [4] and in assay [5] was above 10 µM throughout.

For `CC1(c2ccccc2)CC(=O)C(C2CC(c3ccc(-c4ccc(Br)cc4)cc3)Cc3ccccc32)=C(O)O1` (stereo not given), the IC50 in assay [1] amounted to 1.36 µM; in assay [2] it was 1.31 µM; in assay [3] it was 1.8 µM; in assay [4], 1.83 µM; in assay [5] it was 2.05 µM.

Take `CC1(c2ccccc2)CC(=O)C(C(CC(=O)c2ccc(-c3ccc(Br)cc3)cc2)c2ccccc2)=C(O)O1` (stereo not given): the IC50 came to 6.73 µM in assay [1]; 8.59 µM in assay [2]; 5.69 µM in assay [3]; 9.18 µM in assay [4]; 8.54 µM in assay [5].

As for `CCC1(c2ccccc2)CC(=O)C(C2CC(c3ccc(OC)cc3)Cc3ccccc32)=C(O)O1` (stereo not given), the IC50 in assay [1], in assay [2], in assay [3], in assay [4] and in assay [5] was above 10 µM each time.

In the case of `COc1cc([C@@H]2c3cc4c(cc3[C@@H](O[C@@H]3O[C@@H]5CO[C@@H](C)O[C@H]5[C@H](O)[C@H]3O)[C@H]3COC(=O)[C@H]23)OCO4)cc(OC)c1O` [ETOPOSIDE], the IC50 in assay [2] was found to be 1.45 µM; in assay [3] it was 3.46 µM; in assay [6], 4.13 µM; in assay [4] it was 1.06 µM; in assay [7] it was 3.14 µM.
